Reference: ChEMBL document CHEMBL2321684, “Novel hybrids of optically active ring-opened 3-n-butylphthalide derivative and isosorbide as potential anti-ischemic stroke agents” (J Med Chem, 2013)
The source made the active and inactive calls. The rule behind the calls is not given here.

Tests used:
Rattus norvegicus [1] = test: Antiischemic activity in Sprague-Dawley rat assessed as reduction in middle cerebral artery occlusion-induced abnormal changes in brain at 340 mg/kg administered via gavage for 7 days prior to middle cerebral artery occlusion-challenge measured after 24 hrs by microscopic analysis; type: functional, organism-based; set-up: dose 340 mg/kg
Procedure, shortened: (§1)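 Male SD rats (280−320 g), n = 12 per group, dosed by gavage daily for 7 days in 0.5% CMC-Na vehicle. Sham animals received vehicle only. Two hours after the last dose, rats were anesthetized with chloral hydrate (300 mg/kg ip) and given MCAO for 2 h, then reperfused. Body temperature was held at 37 °C. All endpoints were read at 24 h post reperfusion.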

Rattus norvegicus [2] = test: Antiischemic activity in Sprague-Dawley rat assessed as reduction in middle cerebral artery occlusion-induced inflammatory infiltrates in brain at 340 mg/kg administered via gavage for 7 days prior to middle cerebral artery occlusion-challenge measured after 24 hrs by microscopic analysis; type: functional, organism-based; set-up: dose 340 mg/kg; procedure, shortened: as §1
Rattus norvegicus [3] = test: Antiischemic activity in Sprague-Dawley rat assessed as reduction in middle cerebral artery occlusion-induced necrosis in neurons at 340 mg/kg administered via gavage for 7 days prior to middle cerebral artery occlusion-challenge measured after 24 hrs by microscopic analysis; type: functional, organism-based; set-up: dose 340 mg/kg; procedure, shortened: as §1
Rattus norvegicus [4] = test: Antiischemic activity in Sprague-Dawley rat assessed as reduction in middle cerebral artery occlusion-induced necrosis in neurons at 80 mg/kg administered via gavage for 7 days prior to middle cerebral artery occlusion-challenge measured after 24 hrs by microscopic analysis; type: functional, organism-based; set-up: dose 80 mg/kg; procedure, shortened: as §1
Rattus norvegicus [5] = test: Antiischemic activity in Sprague-Dawley rat assessed as reduction in middle cerebral artery occlusion-induced water content in brain at 80 mg/kg administered via gavage for 7 days prior to middle cerebral artery occlusion-challenge measured after 24 hrs relative to control; type: functional, organism-based; set-up: dose 80 mg/kg; procedure, shortened: as §1
Rattus norvegicus [6] = test: Antiischemic activity in Sprague-Dawley rat assessed as reduction in middle cerebral artery occlusion-induced neurological deficit scores at 80 mg/kg administered via gavage for 7 days prior to middle cerebral artery occlusion-challenge measured after 24 hrs relative to control; type: functional, organism-based; set-up: dose 80 mg/kg; procedure, shortened: as §1
[7] = Plasma concentration in ICR mouse at 680 mg/kg, po after 1 hrs by HPLC analysis; type: ADME, organism-based; set-up: dose 680 mg/kg, route oral
Procedure, shortened: (§2)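 Male ICR mice (30−35 g), n = 6 per time point, were given a single 680 mg/kg gavage dose and sacrificed at 0.5, 1, 2, 4 and 8 h. Brains were rinsed, weighed and homogenized in 3 volumes of saline. Plasma and homogenate were precipitated with 3 volumes of acetonitrile.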

[8] = Plasma concentration in ICR mouse at 680 mg/kg, po after 0.5 hrs by HPLC analysis; type: ADME, organism-based; set-up: dose 680 mg/kg, route oral; procedure, shortened: as §2
[9] = Biodistribution in ICR mouse brain at 680 mg/kg, po after 4 hrs by HPLC analysis; type: ADME, organism-based; set-up: dose 680 mg/kg, route oral; details: read-out: Drug uptake; procedure, shortened: as §2
Rattus norvegicus [10] = test: Antithrombotic activity in Sprague-Dawley rat assessed as reduction in arteriovenous shunt-induced wet thrombus weight at 80 mg/kg, administered via gavage for 7 days prior to arteriovenous shunt-challenge measured up to 15 mins relative to control; type: functional, organism-based; set-up: dose 80 mg/kg
Procedure, shortened: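 Male SD rats (250−280 g), n = 12 per group, dosed by gavage daily for 7 days in 0.5% CMC-Na. Two hours after the last dose, rats were anesthetized with chloral hydrate (300 mg/kg ip). A saline-filled 14 cm polyethylene catheter holding a 6 cm silk thread linked the left jugular vein and right carotid artery for 15 min. The thrombus was then weighed wet and dry. Results are mean ± SD, analysed by ANOVA/Tukey.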

Mus musculus = test: Antithrombotic activity in Swiss ICR mouse assessed as inhibition of collagen/adrenaline-induced acute systemic vascular thromboembolism at 680 mg/kg, po administered for 7 days prior to collagen/adrenaline-challenge measured up to 15 mins relative to control; type: functional, organism-based; set-up: dose 680 mg/kg
Procedure, shortened: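 Male Swiss ICR mice (30−35 g), n = 15 per group, dosed by gavage daily for 7 days in DMSO vehicle. Two hours after the last dose, mice received collagen (0.21 mg/kg) plus adrenaline (44.5 μg/kg) iv. Survival was monitored for 15 min and reported as % surviving.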

[11] = Stability in artificial intestinal juice assessed as compound remaining at pH 6.8 measured immediately by HPLC analysis; type: physicochemical; details: simulated gi fluid
[12] = Stability in artificial gastric juice assessed as compound remaining at pH 1.5 measured immediately by HPLC analysis; type: physicochemical; details: simulated gi fluid
Platelet = test: Antiplatelet aggregation activity in rabbit platelets assessed as inhibition of ADP-induced platelet aggregation at 0.1 mM incubated for 5 mins prior to ADP-challenge measured within 5 mins by turbidimetric analysis; type: functional, cell-based; details: Oryctolagus cuniculus
Procedure, shortened: (§3)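 Rabbit carotid blood was citrated (3.8%, 9:1). PRP was adjusted with PPP to 400−450 × 10⁹ platelets/L. PRP was preincubated with compound or DMSO for 5 min at 37 °C, then aggregation was induced with ADP at 10 μM. Maximum aggregation rate was recorded over 5 min using Born's turbidimetry. Inhibition % was calculated versus vehicle; n = 6, mean ± SD.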

[13] = Antiplatelet aggregation activity in rabbit platelets assessed as inhibition of ADP-induced platelet aggregation at 1 mM incubated for 5 mins prior to ADP-challenge measured within 5 mins by Born's turbidimetric analysis relative to control; type: functional; details: Oryctolagus cuniculus; procedure, shortened: as §3

- concentration at 1 h [7]: 241 ng/mL
- concentration at 0.5 h [8]: 320 ng/mL
- concentration at 4 h [9]: 54.3 ng/mL
- Stability [11]: 4.97 µM
- Stability [12]: 4.92 µM
Structure (SMILES): CCCC[C@H](OC(=O)CN1CCN(C)CC1)c1ccccc1C(=O)O[C@H]1CO[C@H]2[C@@H]1OC[C@H]2OC(=O)c1ccccc1[C@H](CCCC)OC(=O)CN1CCN(C)CC1
- Activity (Rattus norvegicus [1]): Active
- Activity (Rattus norvegicus [2]): Active
- Activity (Rattus norvegicus [3]): Active
- Activity (Rattus norvegicus [4]): Active
- Activity (Rattus norvegicus [5]): Active
- Activity (Rattus norvegicus [6]): Active
- Activity (Rattus norvegicus [10]): Active
- Activity (Mus musculus): Active
- inhibition (Platelet): Active
- inhibition at 1000 µM [13]: 50.1%
